Published values from different studies.
Protocols differ between the studies behind these lines.
Target: Serine/threonine-protein kinase 38-like (STK38L, Homo sapiens, UniProt Q9Y2H1)

O=C(NCCCN1CCOCC1)c1ccc(Nc2nccc(-c3cc4ccccc4s3)n2)cc1
remaining binding (binding, competition with immobilised ligand; 1 µM): 100%

CC(C)(O)c1cncc(-c2nc3ccc(F)cc3n2C2CC2)c1
remaining binding (cell-free assay, competition with immobilised ligand; 1 µM): 100%

O=C(c1ccc(Nc2nccc(-c3cc4ccccc4s3)n2)cc1)N1CCC(N2CCCC2)CC1
remaining binding (binding, competition with immobilised ligand; 1 µM): 94%

COc1ccc2c(c1)O[C@@H](c1ccc(OC)c(OC)c1)C[C@H]2NC(=O)C1(c2ccc3c(c2)OC(F)(F)O3)CC1
remaining binding (cell-free assay, competition with immobilised ligand; 1 µM): 100%

COc1cnc(Nc2cccc(S(N)(=O)=O)c2)nc1N1CCN(c2ccccc2)C(=O)C1
remaining binding (binding, competition with immobilised ligand; 1 µM): 100%

Cc1cc(NC(=O)c2cccc(S(F)(F)(F)(F)F)c2)cc(-n2ccn3nc(-c4cccnc4)cc23)c1
remaining binding (cell-free assay, competition with immobilised ligand; 1 µM): 100%

N[C@H]1CCN(c2nccc(-c3cnn4ncccc34)n2)C1
remaining binding (binding; 1 µM): 100%

Cc1cnc(Nc2ccc(C(=O)N3CCC(N4CCCC4)CC3)cc2)nc1-c1cc2ccccc2s1
remaining binding (binding, competition with immobilised ligand; 1 µM): 100%

C[C@@H]1CCN(c2nccc(-c3cnn4ncccc34)n2)C1
remaining binding (binding; 1 µM): 100%

CC1=C(C#N)[C@@H](c2ccc3[nH]nc(C)c3c2)C(C#N)=C(c2ccc(Cl)cc2)N1
remaining binding (binding, competition with immobilised ligand; 1 µM): 100%

c1cnn2ncc(-c3ccnc(N4CCC45COC5)n3)c2c1
remaining binding (binding; 1 µM): 78%

Nc1ncc2c(n1)-c1c([nH]c3ccc(C#CC4CC4)cc13)CCCC2
remaining binding (binding, competition with immobilised ligand; 1 µM): 100%

COc1ccnn2ncc(-c3ccnc(N(C)C)n3)c12
remaining binding (binding; 1 µM): 96%

CNC(=O)[C@@H]1CC[C@@H](n2c(-c3ccc4cnccc4c3)nc3ccc(C(=O)NCc4cccc(C(N)=O)c4)cc32)C1
remaining binding (binding, competition with immobilised ligand; 1 µM): 100%

CC1CCCN1c1nccc(-c2cnn3ncccc23)n1 (stereo not shown)
remaining binding (binding; 1 µM): 100%

COc1ncc2cc3ccccc3nc2c1C#N
remaining binding (binding, competition with immobilised ligand; 5 µM): 87%

CN(C)C(=O)Cn1cc(-c2nc(C3(c4ccc(-c5cnc(N)nc5)cc4)CC3)no2)cn1
remaining binding (cell-free assay, competition with immobilised ligand; 1 µM): 81%

C[C@@H](c1ccc(-n2cnc3c(N)ncnc32)cc1)N1CCc2nn(C)c(Cc3ccccc3)c2C1=O
remaining binding (binding, competition with immobilised ligand; 0.1 µM): 80%

Cc1cnn2ncc(-c3ccnc(N(C)C)n3)c2c1
remaining binding (binding; 1 µM): 100%

O=C(Nc1c[nH]nc1C(=O)NC1CCNCC1)c1cc(F)cc(F)c1
remaining binding (binding, competition with immobilised ligand; 1 µM): 93%

F[C@@H]1CCN(c2nccc(-c3cnn4ncccc34)n2)C1
remaining binding (binding; 1 µM): 100%

COc1cccc(CNC(=O)c2nc3scc(COCc4ccc(C(=O)O)cc4)c3c(=O)[nH]2)c1
remaining binding (cell-free assay, competition with immobilised ligand; 1 µM): 87.7%
